Assay results as given in ChEMBL document CHEMBL3393046, “Conformationally-locked N-glycosides: exploiting long-range non-glycone interactions in the design of pharmacological chaperones for Gaucher disease” (Eur J Med Chem, 2015).
The source made the active and inactive calls. The rule behind the calls is not given here.

Key:
[1] = target: T1, Lysosomal acid glucosylceramidase (Homo sapiens, UniProt P04062); assay: Inhibition of human beta-glucocerebrosidase at pH 5.0 by spectrophotometry
T1 sequence (P04062 whole entry): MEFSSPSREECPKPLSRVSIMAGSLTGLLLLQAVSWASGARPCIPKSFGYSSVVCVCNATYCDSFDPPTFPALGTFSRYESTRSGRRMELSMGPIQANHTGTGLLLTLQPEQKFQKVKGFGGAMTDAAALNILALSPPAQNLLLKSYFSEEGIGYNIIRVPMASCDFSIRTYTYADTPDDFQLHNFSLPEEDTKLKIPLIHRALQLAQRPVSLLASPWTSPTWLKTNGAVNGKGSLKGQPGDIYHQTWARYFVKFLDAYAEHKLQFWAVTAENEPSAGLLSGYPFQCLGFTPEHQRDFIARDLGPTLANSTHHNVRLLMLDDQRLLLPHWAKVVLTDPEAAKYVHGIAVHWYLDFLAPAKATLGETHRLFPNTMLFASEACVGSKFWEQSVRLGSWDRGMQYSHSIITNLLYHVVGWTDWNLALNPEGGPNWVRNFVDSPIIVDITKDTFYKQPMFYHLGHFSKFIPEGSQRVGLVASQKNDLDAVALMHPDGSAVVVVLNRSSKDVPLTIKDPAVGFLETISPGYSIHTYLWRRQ

Aspergillus niger = assay: Inhibition of Aspergillus niger amyloglucosidase at 2 mM incubated for 10 to 30 mins by spectrophotometry
Procedure, shortened: (§1)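 Reaction started by adding enzyme to substrate, without or with various inhibitor concentrations, in phosphate or phosphate-citrate buffer (α/β-mannosidase, amyloglucosidase) at each enzyme's optimal pH. Incubation 10–30 min at 37 °C (55 °C for amyloglucosidase), timed for 10–20% conversion. Stopped with 1 M Na₂CO₃, or for trehalase by heating then GLC-Trinder. Absorbance 405 nm (trehalase 492 nm). Approximate Ki from fixed substrate near Km.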

[2] = target: T2, Alpha-mannosidase (Canavalia ensiformis) (UniProt C0HJB3); assay: Inhibition of jack bean alpha-mannosidase at 2 mM incubated for 10 to 30 mins by spectrophotometry
T2 sequence (whole entry): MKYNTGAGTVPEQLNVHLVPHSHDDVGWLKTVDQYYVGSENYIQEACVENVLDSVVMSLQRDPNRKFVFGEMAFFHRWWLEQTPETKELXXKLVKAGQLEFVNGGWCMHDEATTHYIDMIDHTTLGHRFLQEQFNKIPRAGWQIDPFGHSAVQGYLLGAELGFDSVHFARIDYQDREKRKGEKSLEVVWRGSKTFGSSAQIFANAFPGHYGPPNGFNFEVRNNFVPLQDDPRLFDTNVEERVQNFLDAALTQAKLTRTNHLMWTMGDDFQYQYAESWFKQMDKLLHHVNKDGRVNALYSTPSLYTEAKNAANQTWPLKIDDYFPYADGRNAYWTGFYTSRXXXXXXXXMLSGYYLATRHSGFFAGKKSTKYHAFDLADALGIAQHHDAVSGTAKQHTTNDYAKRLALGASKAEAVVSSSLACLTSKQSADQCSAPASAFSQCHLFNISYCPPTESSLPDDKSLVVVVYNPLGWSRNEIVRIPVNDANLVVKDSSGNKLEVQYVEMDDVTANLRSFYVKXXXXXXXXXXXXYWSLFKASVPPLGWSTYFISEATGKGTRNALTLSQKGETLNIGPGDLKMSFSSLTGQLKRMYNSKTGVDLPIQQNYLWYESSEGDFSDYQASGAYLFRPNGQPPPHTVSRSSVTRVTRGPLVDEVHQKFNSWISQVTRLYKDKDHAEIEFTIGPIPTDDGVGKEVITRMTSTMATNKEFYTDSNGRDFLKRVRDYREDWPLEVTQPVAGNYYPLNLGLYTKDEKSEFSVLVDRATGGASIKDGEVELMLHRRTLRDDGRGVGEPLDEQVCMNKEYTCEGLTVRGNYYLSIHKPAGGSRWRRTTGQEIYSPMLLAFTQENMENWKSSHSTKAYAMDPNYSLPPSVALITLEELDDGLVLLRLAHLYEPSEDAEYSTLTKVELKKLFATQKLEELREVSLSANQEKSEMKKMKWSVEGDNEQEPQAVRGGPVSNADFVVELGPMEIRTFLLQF
Procedure, shortened: as §1

Saccharomyces cerevisiae = assay: Inhibition of yeast isomaltase at 2 mM incubated for 10 to 30 mins by spectrophotometry
Procedure, shortened: as §1

Penicillium decumbens = assay: Inhibition of Penicillium decumbens naringinase at 2 mM incubated for 10 to 30 mins using substrate by spectrophotometry
Procedure, shortened: as §1

[3] = target: T3, Uncharacterized protein (Sus scrofa) (UniProt I3LIR5); assay: Inhibition of pig kidney trehalase at 2 mM incubated for 10 to 30 mins using alpha,alpha'-trehalose substrate by spectrophotometry
T3 sequence (whole entry): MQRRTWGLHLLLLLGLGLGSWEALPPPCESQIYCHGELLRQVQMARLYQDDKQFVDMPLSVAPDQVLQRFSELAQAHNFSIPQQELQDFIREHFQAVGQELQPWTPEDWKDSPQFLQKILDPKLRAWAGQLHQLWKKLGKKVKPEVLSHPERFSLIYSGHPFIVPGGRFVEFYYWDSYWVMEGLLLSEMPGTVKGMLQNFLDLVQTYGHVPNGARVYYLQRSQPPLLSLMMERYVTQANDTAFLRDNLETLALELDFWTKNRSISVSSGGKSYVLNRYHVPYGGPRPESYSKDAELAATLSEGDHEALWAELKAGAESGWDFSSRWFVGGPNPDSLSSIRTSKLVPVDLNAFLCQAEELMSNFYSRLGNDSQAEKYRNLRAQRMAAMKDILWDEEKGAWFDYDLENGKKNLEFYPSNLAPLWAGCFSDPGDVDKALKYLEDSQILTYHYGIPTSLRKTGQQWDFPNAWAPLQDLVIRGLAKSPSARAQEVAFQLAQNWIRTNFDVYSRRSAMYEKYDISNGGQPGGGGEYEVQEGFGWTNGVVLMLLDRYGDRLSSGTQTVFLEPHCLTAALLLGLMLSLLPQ
Procedure, shortened: as §1

Helix pomatia = assay: Inhibition of Helix pomatia beta-mannosidase at 2 mM incubated for 10 to 30 mins using substrate by spectrophotometry
Procedure, shortened: as §1

[4] = target: Lysosomal alpha-glucosidase (Homo sapiens) (UniProt P10253); assay: Inhibition of alpha-glucosidase (unknown origin) by spectrophotometry
[5] = target: Alpha-galactosidase (Coffea arabica) (UniProt Q42656); assay: Inhibition of green coffee alpha-galactosidase at 2 mM incubated for 10 to 30 mins using p-nitrophenyl alpha-D-glycopyranoside substrate by spectrophotometry
Chain of Alpha-galactosidase (Coffea arabica) (Q42656 16-378 limits assumed): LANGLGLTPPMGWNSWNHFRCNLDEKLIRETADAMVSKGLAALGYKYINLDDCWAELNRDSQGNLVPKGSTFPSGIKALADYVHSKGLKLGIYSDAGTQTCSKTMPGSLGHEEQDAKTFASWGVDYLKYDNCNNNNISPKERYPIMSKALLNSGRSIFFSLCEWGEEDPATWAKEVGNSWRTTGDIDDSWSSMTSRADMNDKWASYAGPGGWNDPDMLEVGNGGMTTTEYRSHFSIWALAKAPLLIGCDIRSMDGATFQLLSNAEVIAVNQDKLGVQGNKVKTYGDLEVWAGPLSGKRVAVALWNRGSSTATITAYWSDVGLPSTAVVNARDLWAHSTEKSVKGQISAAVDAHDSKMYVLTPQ
Procedure, shortened: as §1

Homo sapiens = species on record: Homo sapiens; assay: Inhibition of alpha-galactosidase (unknown origin) by spectrophotometry
Prunus dulcis = assay: Inhibition of almonds beta-glucosidase at 2 mM incubated for 10 to 30 mins using p-nitrophenyl beta-D-glycopyranoside substrate by spectrophotometry
Procedure, shortened: as §1

[6] = target: Beta-galactosidase (Escherichia coli K-12) (UniProt P00722); assay: Inhibition of Escherichia coli beta-galactosidase at 2 mM incubated for 10 to 30 mins using o-nitrophenyl beta-D-galactopyranoside substrate by spectrophotometry
Chain of Beta-galactosidase (Escherichia coli K-12) (P00722 whole entry): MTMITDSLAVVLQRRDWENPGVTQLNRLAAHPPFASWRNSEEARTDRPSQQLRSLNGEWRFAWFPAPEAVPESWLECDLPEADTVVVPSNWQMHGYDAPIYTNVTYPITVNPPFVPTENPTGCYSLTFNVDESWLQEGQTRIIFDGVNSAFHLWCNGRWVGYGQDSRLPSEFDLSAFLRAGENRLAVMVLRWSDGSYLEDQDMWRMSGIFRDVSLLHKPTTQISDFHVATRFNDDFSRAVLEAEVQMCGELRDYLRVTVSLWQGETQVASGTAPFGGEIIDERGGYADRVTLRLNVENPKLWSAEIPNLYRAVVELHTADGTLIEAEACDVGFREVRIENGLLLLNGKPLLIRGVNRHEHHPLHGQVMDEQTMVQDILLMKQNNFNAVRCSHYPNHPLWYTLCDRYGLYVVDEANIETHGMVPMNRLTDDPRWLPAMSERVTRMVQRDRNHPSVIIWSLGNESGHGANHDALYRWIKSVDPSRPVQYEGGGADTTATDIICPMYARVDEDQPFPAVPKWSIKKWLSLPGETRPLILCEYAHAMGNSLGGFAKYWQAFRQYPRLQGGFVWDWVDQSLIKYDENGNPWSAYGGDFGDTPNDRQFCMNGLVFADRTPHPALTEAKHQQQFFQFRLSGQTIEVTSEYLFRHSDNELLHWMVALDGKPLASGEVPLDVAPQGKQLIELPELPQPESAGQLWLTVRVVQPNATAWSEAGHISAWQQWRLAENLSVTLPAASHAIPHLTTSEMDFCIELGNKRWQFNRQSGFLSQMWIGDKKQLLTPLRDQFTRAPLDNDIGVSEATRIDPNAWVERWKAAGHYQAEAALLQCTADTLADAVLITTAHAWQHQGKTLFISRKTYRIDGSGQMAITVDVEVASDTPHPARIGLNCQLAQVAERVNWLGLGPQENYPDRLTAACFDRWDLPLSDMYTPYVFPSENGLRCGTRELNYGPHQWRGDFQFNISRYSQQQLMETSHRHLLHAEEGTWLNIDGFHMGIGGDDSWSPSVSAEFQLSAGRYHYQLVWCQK
Procedure, shortened: as §1

[7] = target: T1, Lysosomal acid glucosylceramidase; assay: Inhibition of human beta-glucocerebrosidase at pH 7.0 by spectrophotometry

Row | IC50 ([1]; read-out: IC50) [µM] | inhibition (Aspergillus niger) | inhibition [2] | inhibition (Saccharomyces cerevisiae) | inhibition (Penicillium decumbens) | inhibition [3] | inhibition (Helix pomatia) | inhibition [4] | inhibition [5] | inhibition (Homo sapiens) | inhibition (Prunus dulcis) | inhibition [6] | IC50 ([7]; read-out: IC50) [µM] | IC50 [1] | IC50 [7] | Structure (SMILES)
1 | 27 | inactive | inactive | inactive | inactive | inactive | inactive | inactive | inactive | inactive | inactive | inactive | 3.9 |  |  | OC[C@H]1O[C@@H]2N=C(SCCCCCCCCCCCCCCCCF)O[C@@H]2[C@@H](O)[C@@H]1O
2 | 300 | inactive | inactive | inactive | inactive | inactive | inactive | inactive | inactive | inactive | inactive | inactive | 33 |  |  | COC(=O)CCCCCCCCCCCCCCCSC1=N[C@H]2O[C@H](CO)[C@@H](O)[C@H](O)[C@H]2O1
3 |  | inactive | inactive | inactive | inactive | inactive | inactive | inactive | inactive | inactive | inactive | inactive |  | Not Active | Not Active | OC[C@H]1O[C@@H]2N=C(SCCCCCCCCCCCCCCCCSC3=N[C@H]4O[C@H](CO)[C@@H](O)[C@H](O)[C@H]4O3)O[C@@H]2[C@@H](O)[C@@H]1O
4 |  | inactive | inactive | inactive | inactive | inactive | inactive | inactive | inactive | inactive | inactive | inactive |  | Not Active | Not Active | OCCCCCCCCCCCCCCCCSC1=N[C@H]2O[C@H](CO)[C@H](O)[C@H](O)[C@H]2O1
